Usually Km stands for the concentration of substrate that gives half-maximal velocity. As usually defined, the inhibition is the relative decrease from the control value, in per cent. Read a high inhibition as a strong effect.

In one data set the test system is CSC[C@@H](C)C(N)C(=O)O. Description: (§1) Substrate activity with […] (M-T) form of rat methionine adenosyltransferase. The data set is classed as protein assay.
For a further data set, the system named is CSCC[C@](C)(N)C(=O)O. The data set is described as §1. The data set is classed as protein assay.
Data set [1] deals with CSCC[C@H](N)C(=O)O. In words: (§2) Substrate activity with […] form of rat methionine Adenosyltransferase. It counts as protein assay.
Data set [2] relates to CSCC(C)C(N)C(=O)O. The data set is described as §2. The data set is classed as protein assay.
The target of data set [3] is T1, S-adenosylmethionine synthetase (MAT 1 and MAT 2) (Rattus norvegicus) (UniProt P13444+P18298). Description: Substrate activity as rate of conversion of [C14]-ATP to [C14]-Adomet in relation to KM value of methionine with M-T of rat methionine adenosyltransferase. It counts as protein assay. A digest of the protocol: (§3)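 Kinetics with 0.4 mM [14C]ATP and 1.72 × 10^-6 units M-2 (kidney) or 1.58 × 10^-6 units M-T (hepatoma), 60 min, 37 °C, pH 8.2. Product resolved by paper electrophoresis and counted. KM and Vmax from linear double-reciprocal plots. Vmax expressed relative to L-Met = 100; reported as the relative Vmax/KM ratio.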

In data set [4] the target is T1, S-adenosylmethionine synthetase (MAT 1 and MAT 2) (Rattus norvegicus). In words: Compound (3 mM) was tested for the inhibition of conversion of [14C]methionine to [14C]-AdoMet by M-T (hepatoma tissue) of rat methionine adenosyltransferase. The data set is classed as protein assay. In short, it runs like this:
(§4)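 Radiometric [14C]Met→[14C]AdoMet assay with partially purified rat MAT (M-2 from kidney, 8.6 × 10^-6 units; M-T from Novikoff hepatoma, 7.9 × 10^-6 units). Derivative at 3 mM, 2 mM MgATP, pH 8.2 Tris/KCl/MgCl2/DTT buffer, 37 °C, 10 min. Acid-stopped; supernatant counted on phosphocellulose discs. No-ATP incubations served as controls.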

Data set [5] has as its target S-adenosylmethionine synthase isoform type-2 (Rattus norvegicus) (UniProt P18298). In words: Substrate activity of compound (4 mM) measured as the rate of conversion of [C14]-ATP to [C14]-Adomet in relation to KM value of methionine with rat Methionine adenosyltransferase II. A digest of the protocol: as §3
Target sequence in this assay (P18298 whole entry, canonical isoform): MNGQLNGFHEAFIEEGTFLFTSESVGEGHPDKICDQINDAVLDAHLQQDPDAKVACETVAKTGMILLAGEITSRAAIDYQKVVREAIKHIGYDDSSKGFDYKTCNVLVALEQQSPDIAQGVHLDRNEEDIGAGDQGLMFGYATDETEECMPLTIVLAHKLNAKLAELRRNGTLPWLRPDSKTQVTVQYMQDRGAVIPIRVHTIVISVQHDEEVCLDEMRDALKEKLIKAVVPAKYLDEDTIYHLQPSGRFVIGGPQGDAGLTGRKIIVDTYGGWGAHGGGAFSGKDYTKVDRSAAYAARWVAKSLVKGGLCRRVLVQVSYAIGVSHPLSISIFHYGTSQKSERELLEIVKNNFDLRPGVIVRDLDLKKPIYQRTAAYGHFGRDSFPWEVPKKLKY
Data set [6] has the same target. Description: Compound (3 mM) was tested for the inhibition of conversion of [14C]methionine to [14C]AdoMet by M-2 (normal tissue) of rat methionine Adenosyltransferase. In short, it runs like this:
as §4
Target sequence in this assay (P18298 whole entry, canonical isoform): as above

The target is the same in data set [7]. Description: Compound (3 mM) was tested for the inhibition of conversion of [14C]methionine to [14C]AdoMet by rat Methionine adenosyltransferase II. A digest of the protocol:
as §4
Target sequence in this assay (P18298 whole entry, canonical isoform): as above

Data set [8] can be described thus: Ratio of Vmax of normal tissue (M-T) form of rat methionine Adenosyltransferase to that of KM of normal tissue(M-T)form of rat methionine Adenosyltransferase. A digest of the protocol:
as §3

Data set [9] in a line: Ratio of relative Vmax of normal tissue (M-2) form of rat methionine Adenosyltransferase to that of KM of normal tissue(M-2)form of rat methionine Adenosyltransferase. A digest of the protocol:
as §3

Data set [10] concerns the target T1, S-adenosylmethionine synthetase (MAT 1 and MAT 2) (Rattus norvegicus). In words: […](M-T) of rat methionine adenosyl transferase. The data set is classed as protein assay. A digest of the protocol: (§5)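 KM from linear double-reciprocal plots of velocity vs derivative concentration. Conditions: 0.4 mM [14C]ATP, 1.72 × 10^-6 units M-2 (rat kidney) or 1.58 × 10^-6 units M-T (Novikoff hepatoma), 60 min, 37 °C, Tris pH 8.2 with KCl/MgCl2/DTT. [14C]AdoMet derivative separated by paper electrophoresis and counted.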

The target is the same in data set [11]. Description: Substrate activity of compound (4 mM) measured as the rate of conversion of [C14]-ATP to [C14]-Adomet in relation to KM value of methionine with M-T of rat MAT. The data set is classed as protein assay. In short, it runs like this: as §3
Data set [12] shares this target. Description: Compound (3 mM) was tested for the inhibition of conversion of [14C]methionine to [14C]-AdoMet by M-T (hepatoma tissue) of rat methionine Adenosyltransferase. The data set is classed as protein assay. A digest of the protocol: as §4
Data set [13] has the same target. In words: Substrate level that produces half the maximal velocity(M-2) of rat methionine adenosyl transferase. It counts as protein assay. A digest of the protocol:
as §5

For data set [14] the target is unchanged. In words: Compound (3 mM) was tested for the inhibition of conversion of [14C]methionine to [14C]AdoMet by M-T (hepatoma tissue) of methionine adenosyltransferase. It counts as protein assay. In short, it runs like this:
as §4

The target of data set [15] is S-adenosylmethionine synthase isoform type-2 (Rattus norvegicus) (UniProt P18298). In words: Substrate activity of compound (4 mM) measured as the rate of conversion of [C14]-ATP to [C14]-Adomet in relation to KM value of methionine of rat Methionine adenosyltransferase II. A digest of the protocol: as §3
Target sequence in this assay (P18298 whole entry, canonical isoform): as above
In data set [16] the target is T1, S-adenosylmethionine synthetase (MAT 1 and MAT 2) (Rattus norvegicus). Description: Substrate level that produces half the maximal velocity(M-T) of rat methionine adenosyltransferase. The data set is classed as protein assay. In short, it runs like this: as §5
The target in data set [17] is S-adenosylmethionine synthase isoform type-2 (Rattus norvegicus) (UniProt P18298). Description: Substrate activity with normal tissue form of rat Methionine adenosyltransferase II.
Target sequence in this assay (P18298 whole entry, looked up, canonical isoform): as the sequence (P18298 whole entry, canonical isoform) above
Another data set has as its system CSC(C)C[C@@H](N)C(=O)O. In words: (§6) Substrate activity with rat Methionine adenosyltransferase II.
Data set [18] concerns CSCC[C@H](N)C(=O)O. The data set is described as §6.
Data set [19] has as its system CSCC(C)C(N)C(=O)O. The data set is described as §6.
Data set [20] has as its system CS[C@H](C)C[C@H](N)C(=O)O. Described as §6.
Data set [21] concerns the target T1, S-adenosylmethionine synthetase (MAT 1 and MAT 2) (Rattus norvegicus). In words: Substrate level that produces half the maximal velocity(M-2) of rat methionine adenosyltransferase. It counts as protein assay. A digest of the protocol:
as §5

Data set [22] deals with S-adenosylmethionine synthase isoform type-2 (Rattus norvegicus) (UniProt P18298). In words: Substrate activity of compound (4 mM) measured as the rate of conversion of [C14]-ATP to [C14]-Adomet in relation to KM value of methionine rat Methionine adenosyltransferase II. In short, it runs like this: as §3
Target sequence in this assay (P18298 whole entry, canonical isoform): as above
For data set [23] the target is unchanged. The description is as §6. Conditions: concentration not given here. A digest of the protocol: (§7)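 Derivative at 4 mM with [14C]ATP and 1.6 × 10^-5 units rat MAT, 1 h at 37 °C. [14C]AdoMet derivative separated by paper electrophoresis (pH 5.0 acetate) and counted. Result given as cpm per 10 µL above a control lacking the derivative. At least twice control counts scored as substrate activity.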
Target sequence in this assay (P18298 whole entry, canonical isoform): as above

Data set [24] has as its target T1, S-adenosylmethionine synthetase (MAT 1 and MAT 2) (Rattus norvegicus). Description: Substrate activity with […](M-Tform of rat methionine adenosyltransferase. It counts as protein assay. Conditions: concentration not given here. In short, it runs like this:
as §7

Data set [25] shares this target. In words: Rate of conversion of [C14]-ATP to [C14]-Adomet in relation to KM value of methionine with methionine adenosyltransferase. The data set is classed as protein assay. A digest of the protocol: as §3
The target in data set [26] is S-adenosylmethionine synthase isoform type-2 (Rattus norvegicus) (UniProt P18298). Description: Rate of conversion of [C14]-ATP to [C14]-Adomet in relation to KM value of methionine with Methionine adenosyltransferase II. In short, it runs like this:
as §3

Values joined by “and” are separate entries in the source; they are usually repeats but may differ in a detail not shown here. Identical values can stand only once.

S-adenosylmethionine synthetase (MAT 1 and MAT 2) (Rattus norvegicus) (from UniProt P13444+P18298), sequence (P18298 whole entry, looked up): as the sequence (P18298 whole entry, canonical isoform) above
S-adenosylmethionine synthetase (MAT 1 and MAT 2) (Rattus norvegicus) (from UniProt P13444+P18298), sequence (P13444 whole entry, looked up): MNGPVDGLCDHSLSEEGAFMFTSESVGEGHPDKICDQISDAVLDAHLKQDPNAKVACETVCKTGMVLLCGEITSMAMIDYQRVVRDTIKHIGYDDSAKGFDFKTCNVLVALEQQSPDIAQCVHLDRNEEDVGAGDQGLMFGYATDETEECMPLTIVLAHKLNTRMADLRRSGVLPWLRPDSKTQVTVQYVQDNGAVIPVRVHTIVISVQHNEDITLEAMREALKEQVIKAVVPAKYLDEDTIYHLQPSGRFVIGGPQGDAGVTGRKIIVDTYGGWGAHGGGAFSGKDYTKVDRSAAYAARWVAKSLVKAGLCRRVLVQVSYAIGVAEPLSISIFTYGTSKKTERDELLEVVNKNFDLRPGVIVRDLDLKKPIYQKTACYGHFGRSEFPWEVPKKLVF
S-adenosylmethionine synthase isoform type-2 (Rattus norvegicus), P18298, sequence (P18298 whole entry, canonical isoform): as the sequence (P18298 whole entry, canonical isoform) above

Consider “S-adenosylmethionine synthetase (MAT 1 and MAT 2) (Rattus norvegicus) (from UniProt P13444+P18298)”, for which the Km is 20 mM in the data set with CSC[C@@H](C)C(N)C(=O)O, 21 mM with CSCC[C@](C)(N)C(=O)O, 0.0156 mM in the data set with CSCC[C@H](N)C(=O)O [1] and 1.4 mM with CSCC(C)C(N)C(=O)O [2].
In the case of `CS[C@@H](C)C[C@@H](N)C(=O)O`, the results for the Substrate activity in [3] and in data set [5] were 173 c.p.m and 30 c.p.m, respectively. Moreover, the inhibition was found to be 14% in [4] and 9.7% in data set [6].
For the molecule `CN[C@@H](CCSC)C(=O)O`, the inhibition in data set [7] is 2.9%; in data set [4] it was 0%. The results for the Substrate activity in [3] and in data set [5] were 36 c.p.m and -9 c.p.m, respectively.
`CSCC[C@H](N)C(=O)O`: the results for the Ratio in data set [8] and in data set [9] were 6400 and 20000, respectively. In addition, in [10], the Relative Vmax was 100.
For `CSCC(C)C(N)C(=O)O` (stereo not drawn), the Ratio in data set [8] was found to be 8.6; in data set [9], 4.4. Also, the values for the Substrate activity in data set [11] and in [5] were 701 c.p.m and 838 c.p.m, respectively. Also, the Relative Vmax in data set [10] is 27 and 12. Moreover, the inhibition is 65% in data set [12] and 68% in data set [6].
Turning to `CSC[C@@H](C)[C@@H](N)C(=O)O`, the Ratio in data set [9] is 0.9. Also, the inhibition was 21% in [7] and 15% in [4]. The Substrate activity in data set [3] turned out to be 381 c.p.m; in [5], 333 c.p.m. The molecule further yielded a Relative Vmax in data set [13] of 26.
Turning to `CSCC[C@@](C)(N)C(=O)O`, the inhibition in [14] came to 3.7%; in [6] it was 4.8%. For the same molecule, the figures for the Substrate activity in data set [3] and in data set [5] were 40 c.p.m and 41 c.p.m, respectively.
`CSC[C@@H](C)C(N)C(=O)O` (stereo partly drawn): the figures for the Substrate activity in data set [15] and in [3] were 38 c.p.m and 348 c.p.m, respectively. Besides, the Ratio in data set [8] was 1.8. The molecule also had a Relative Vmax in data set [16] of 37. Further, the inhibition in [7] was determined as 15%; in [4], 8.7%.
As for `CCCCN[C@@H](CCSC)C(=O)O`, the inhibition in data set [7] and in data set [14] was 0% each time. Besides, the Substrate activity in data set [3] is 13 c.p.m; in data set [5], -15 c.p.m.
Regarding “S-adenosylmethionine synthase isoform type-2 (Rattus norvegicus), P18298”, the Km was 29 mM in data set [17]; 10 mM with CSC(C)C[C@@H](N)C(=O)O; 0.005 mM in the data set on CSCC[C@H](N)C(=O)O [18]; 6.1 mM in the data set with CSCC(C)C(N)C(=O)O [19]; 14 mM in [20].
As to `CS[C@H](C)C[C@H](N)C(=O)O`, in data set [9], the Ratio was found to be 1.9. Besides, the inhibition in [7] was 24%; in [4] it was 15%. Besides, the Substrate activity in data set [3] turned out to be 731 c.p.m; in [5] it was 506 c.p.m. This molecule also yielded a Relative Vmax in data set [21] of 27.
On to `CSC(C)C[C@@H](N)C(=O)O` (stereo partly drawn), for which the Ratio in data set [9] is 2.6. The inhibition in data set [7] came out at 29%; in [4], 24%. Further, the Substrate activity in [3] was determined as 272 c.p.m; in data set [5] it was 624 c.p.m. In data set [21], the Relative Vmax turned out to be 26.
As for `CSCC[C@](C)(N)C(=O)O`, the Ratio in data set [8] was 1.3. Besides, the Substrate activity in data set [22] stood at 49 c.p.m; in data set [3], 241 c.p.m. This molecule also displayed a Relative Vmax in [16] of 27. Further, the inhibition in [7] amounted to 15%; in data set [4], 11%.
Regarding `CSC[C@@H](C)[C@H](N)C(=O)O`, the inhibition worked out at 17% in data set [7] and 6.6% in data set [4]. Moreover, the values for the Substrate activity in data set [3] and in data set [5] were 191 c.p.m and -10 c.p.m, respectively.
`CNCCC(N)C(=O)O` (stereo not drawn): the inhibition in [23] was found to be 6.6%; in data set [24] it was 0%. For the same molecule, the Substrate activity in data set [25] amounted to 33 cpm; in data set [26], 37 cpm.

For the origin of these results see ChEMBL document CHEMBL1123437, “Isozyme-specific enzyme inhibitors. 12. C- and N-methylmethionines as substrates and inhibitors of methionine adenosyltransferases of normal and hepatoma rat tissues” (J Med Chem, 1986).
